Assay results of several laboratories.
Protocols differ between the studies behind these lines.
Sample: plasma

| Compound | system | conditions | quantity | result |
| --- | --- | --- | --- | --- |
| COc1ccc2c(c1)CN(C(=O)CCN1CCC(Cc3ccccc3)CC1)CC[S@@+]2[O-] | male human | intravenous, 0.4 mg/kg, healthy volunteers | Vd | 46.3 L |
| CC(C)c1nc(N(C)S(C)(=O)=O)nc(-c2ccc(F)cc2)c1/C=C/[C@@H](O)C[C@@H](O)CC(=O)O | human | oral, 10 mg | Vd/F | 8020 L |
| C=CC(=O)N1C[C@H](Nc2ncnc3[nH]ccc23)CC[C@@H]1C | human | oral, 30 mg | Vd/F | 183 L |
| N#Cc1cccc(-c2ccc3ncc(-c4cc(F)cc(F)c4)c(N4CCC(N)CC4)c3c2)c1O | human | intravenous, 50 µg | Vd | 220 L |
| COc1ccc(F)cc1C(=O)NCc1ccc(-c2nn([C@@H](C)C(F)(F)F)c(N)c2C(N)=O)cc1 | male human | intravenous, 22 µg | Vd | 0.54 L/kg |
| C=CC(=O)NC1CCN(c2ncc3ncnc(Nc4ccc(Oc5ccc6c(c5)ncn6C)c(C)c4)c3n2)CC1 | male human | intravenous, 100 µg, single dose, healthy volunteers | Vd | 391 L |
| C[C@@H](Oc1ccc(S(C)(=O)=O)cc1C(=O)N1C[C@@H]2C[C@]2(c2cc(C(F)(F)F)on2)C1)C(F)(F)F | human | oral, 10 mg, single dose, fed | Vd/F | 247 L |
| OC[C@H]1O[C@@H](c2cc(Cc3ccc(C4CC4)cc3)c(Cl)c3c2CCO3)[C@H](O)[C@@H](O)[C@@H]1O | human | oral, 0.3 mg, single dose, fed | Vd/F | 177 L |
